Test results as given in ChEMBL document CHEMBL1944511, “Bakuchiol derivatives as novel and potent cytotoxic agents: a report” (Eur J Med Chem, 2012).
Calls of active or inactive are those of the source. The calls are words filed in the database; no cut-off is given here.

Columns and labels:
[1] = test system: HEp-2; test: Growth inhibition of human Hep2 cells at 50 uM after 48 hrs by sulpharhodamine B assay; type: functional; conditions: HEp-2, 48 h, read-out: GI
Outline: (§1)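 This is the SRB protein-stain assay on adherent cells in RPMI-1640/MEM with 10% FCS. Each compound in DMSO (vehicle <0.2%) was applied at a single fixed concentration for 48 h. Cells were fixed with TCA and stained with SRB, and the dye was solubilised in Tris and read at 570/620 nm. Percent growth inhibition is relative to vehicle-treated controls, reported as mean ± SD of three experiments run in triplicate.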

[2] = test system: A549; test: Cytotoxicity against human A549 cells after 48 hrs by sulpharhodamine B assay; type: functional, cell-based; conditions: A549, 48 h
Outline: (§2)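 Cells were grown in RPMI-1640/MEM with 10% FCS and penicillin/streptomycin at 37 °C under 5% CO2, then seeded and left to adhere overnight. Analogs in DMSO (vehicle <0.2%) were added at several concentrations for 48 h. Cells were fixed with cold 50% TCA, stained with 0.4% SRB in 1% acetic acid, solubilised in 10 mM Tris, and read at OD 570/620 nm. IC50 came from non-linear regression.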

[3] = test system: HL-60; test: Induction of apoptosis in human HL60 cells assessed as DNA fragmentation at 40 uM after 24 hrs by agarose gel electrophoresis; type: functional, cell-based
Outline: (§3)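 HL-60 cells (2×10^6/well/2 mL) treated 24 h in 6-well plates. DNA extracted with phenol:chloroform:isoamyl alcohol, ethanol-precipitated, run on 1% agarose at 80 V for 1.5 h in TAE.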

[4] = test system: HL-60; test: Cytotoxicity against human HL60 cells after 48 hrs by MTT assay; type: functional, cell-based; conditions: for IC50: HL-60, 48 h
Outline: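 Exponentially growing HL-60 cells (1.5×10^4 per well) in 96-well plates were exposed to a range of compound concentrations in DMSO, with vehicle-only controls. MTT (2.5 mg/mL stock) was added for 3–4 h at 37 °C, and formazan was dissolved in DMSO and read at OD 570/620 nm. […] Data are mean ± SD of n = 6 wells from two experiments.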

[5] = test system: HEp-2; test: Growth inhibition of human Hep2 cells at 5 uM after 48 hrs by sulpharhodamine B assay; type: functional; conditions: HEp-2, 48 h, read-out: GI; outline: as §1
[6] = test system: THP-1; test: Growth inhibition of human THP1 cells at 5 uM after 48 hrs by sulpharhodamine B assay; type: functional; conditions: THP-1, 48 h, read-out: GI
Outline: (§4)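 Cells grown in RPMI-1640/MEM with 10% FCS, penicillin/streptomycin, 37 °C, 5% CO2. Seeded in 96-well plates, allowed to adhere overnight, then exposed 48 h to analogs in DMSO (vehicle <0.2% in controls). TCA-fixed, stained with 0.4% SRB in 1% acetic acid, dye solubilized in 10 mM Tris base, OD 570 nm (ref 620 nm). Mean ± SD of three experiments run in triplicate.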

[7] = test system: HEp-2; test: Growth inhibition of human Hep2 cells at 30 uM after 48 hrs by sulpharhodamine B assay; type: functional; conditions: HEp-2, 48 h, read-out: GI; outline: as §1
[8] = test system: HL-60; test: Induction of apoptosis in human HL60 cells assessed as loss of mitochondrial membrane potential at 20 uM after 24 hrs by rodamine-123 staining-based flow cytometric analysis (reference value: 6%); type: functional
[9] = test system: HCT-15; test: Growth inhibition of human HCT15 cells at 20 uM after 48 hrs by sulpharhodamine B assay; type: functional; conditions: HCT-15, 48 h, read-out: GI; outline: as §1
[10] = test system: IMR-32; test: Growth inhibition of human IMR32 cells at 30 uM after 48 hrs by sulpharhodamine B assay; type: functional; conditions: IMR-32, 48 h, read-out: GI; outline: as §1
[11] = test system: DU-145; test: Growth inhibition of human DU145 cells at 20 uM after 48 hrs by sulpharhodamine B assay; type: functional; conditions: DU-145, 48 h, read-out: GI; outline: as §1
[12] = test system: HeLa; test: Growth inhibition of human HeLa cells at 30 uM after 48 hrs by sulpharhodamine B assay; type: functional; conditions: read-out: GI; outline: as §1
[13] = test system: SF-295; test: Cytotoxicity against human SF295 cells after 48 hrs by sulpharhodamine B assay; type: functional, cell-based; conditions: SF-295, 48 h; outline: as §2
[14] = test system: HEp-2; test: Cytotoxicity against human Hep2 cells after 48 hrs by sulpharhodamine B assay; type: functional, cell-based; conditions: HEp-2, 48 h; outline: as §2
[15] = test system: A549; test: Growth inhibition of human A549 cells at 20 uM after 48 hrs by sulpharhodamine B assay; type: functional; conditions: A549, 48 h, read-out: GI; outline: as §1
[16] = test system: HL-60; test: Induction of apoptosis in human HL60 cells assessed as DNA fragmentation at 20 uM after 24 hrs by agarose gel electrophoresis; type: functional, cell-based; outline: as §3
[17] = test system: HL-60; test: Induction of apoptosis in human HL60 cells assessed as increase in […] sub-G0 fraction at 5 uM by propidium iodide staining-based flow cytometric analysis (reference value: 6%); type: functional
[18] = test system: IMR-32; test: Growth inhibition of human IMR32 cells at 10 uM after 48 hrs by sulpharhodamine B assay; type: functional; conditions: IMR-32, 48 h, read-out: GI; outline: as §1
[19] = test system: IMR-32; test: Growth inhibition of human IMR32 cells at 5 uM after 48 hrs by sulpharhodamine B assay; type: functional; conditions: IMR-32, 48 h, read-out: GI; outline: as §1
[20] = test system: THP-1; test: Growth inhibition of human THP1 cells at 30 uM after 48 hrs by sulpharhodamine B assay; type: functional; conditions: THP-1, 48 h, read-out: GI; outline: as §4
[21] = test system: HL-60; test: Induction of apoptosis in human HL60 cells assessed as increase in […] sub-G0 fraction at 20 uM by propidium iodide staining-based flow cytometric analysis (reference value: 6%); type: functional
[22] = test system: HL-60; test: Induction of apoptosis in human HL60 cells assessed as increase in […] sub-G0 fraction at 1 uM by propidium iodide staining-based flow cytometric analysis (reference value: 6%); type: functional
[23] = test system: PC-3; test: Growth inhibition of human PC3 cells at 5 uM after 48 hrs by sulpharhodamine B assay; type: functional; conditions: PC-3, 48 h, read-out: GI; outline: as §4
[24] = test system: HL-60; test: Cytotoxicity against human HL60 cells after 48 hrs by sulpharhodamine B assay; type: functional, cell-based; conditions: HL-60, 48 h, in the assay text read “MTT assay” for “sulpharhodamine B assay”
[25] = test system: HEp-2; test: Growth inhibition of human Hep2 cells at 10 uM after 48 hrs by sulpharhodamine B assay; type: functional; conditions: HEp-2, 48 h, read-out: GI; outline: as §1
[26] = test system: A549; test: Growth inhibition of human A549 cells at 30 uM after 48 hrs by sulpharhodamine B assay; type: functional; conditions: A549, 48 h, read-out: GI; outline: as §1
[27] = test system: MCF7; test: Growth inhibition of human MCF7 cells at 20 uM after 48 hrs by sulpharhodamine B assay; type: functional; conditions: MCF7, 48 h, read-out: GI; outline: as §1
[28] = test system: HEp-2; test: Growth inhibition of human Hep2 cells at 20 uM after 48 hrs by sulpharhodamine B assay; type: functional; conditions: HEp-2, 48 h, read-out: GI; outline: as §1
[29] = test system: HL-60; test: Induction of apoptosis in human HL60 cells assessed as DNA fragmentation after 24 hrs by agarose gel electrophoresis; type: functional, cell-based; outline: as §3

With `CC1C(C(C)(C)O)CCC1(C)/C=C/c1ccc(O)cc1` (configuration not stated) the inhibition of growth at 50 µM [1] was 65%, the IC50 [2] was 17 µM and the Activity [3] was “Active”. The Activity [4] was “Dose-dependent effect”, the IC50 [4] was 1.8 µM and the inhibition of growth at 5 µM [5] was 17%. It also gave an inhibition of growth at 5 µM [6] of 54%, an inhibition of growth at 30 µM [7] of 53% and an Activity [8] of 49.1%. The inhibition of growth at 20 µM [9] was 63%, the inhibition of growth at 30 µM [10] was 57% and the inhibition of growth at 20 µM [11] was 54%. The inhibition of growth at 30 µM [12] was 52%, the IC50 [13] was 23 µM and the IC50 [14] was 19 µM. The inhibition of growth at 20 µM [15] was 53%, the Activity [16] was “Active” and the Activity [17] was 12%. It also gave an inhibition of growth at 10 µM [18] of 50%, an inhibition of growth at 5 µM [19] of 46% and an inhibition of growth at 30 µM [20] of 68%. The Activity [21] was 48%, the Activity [22] was 8% and the inhibition of growth at 5 µM [23] was 24%. For the same molecule, the IC50 [24] was 1.8 µM, the inhibition of growth at 10 µM [25] was 34% and the inhibition of growth at 30 µM [26] was 61%. The inhibition of growth at 20 µM [27] was 50% and the inhibition of growth at 20 µM [28] was 50%.
`COc1ccc(/C=C/[C@](C)(/C=C/c2ccc(O)cc2)CCC=C(C)C)cc1` was tested, and the inhibition of growth at 50 µM [1] was 62%, the IC50 [2] was 12 µM and the Activity [4] was “Dose-dependent effect”. For the same molecule, the IC50 [4] was 2 µM, the inhibition of growth at 5 µM [5] was 23% and the inhibition of growth at 5 µM [6] was 53%. It also gave an inhibition of growth at 30 µM [7] of 45%, an Activity [8] of 51.4% and an inhibition of growth at 20 µM [9] of 61%. It also gave an inhibition of growth at 30 µM [10] of 51%, an inhibition of growth at 20 µM [11] of 73% and an inhibition of growth at 30 µM [12] of 56%. The IC50 [13] was 22 µM, the IC50 [14] was 14 µM and the inhibition of growth at 20 µM [15] was 69%. It also gave an Activity [17] of 8%, an inhibition of growth at 10 µM [18] of 32% and an inhibition of growth at 5 µM [19] of 13%. For the same molecule, the inhibition of growth at 30 µM [20] was 60%, the Activity [21] was 54% and the Activity [29] was “Dose-dependent effect”. It also gave an Activity [22] of 5%, an inhibition of growth at 5 µM [23] of 23% and an IC50 [24] of 2 µM. The inhibition of growth at 10 µM [25] was 46%, the inhibition of growth at 30 µM [26] was 55% and the inhibition of growth at 20 µM [27] was 50%. For the same molecule, the inhibition of growth at 20 µM [28] was 58%.
